Counter-ions that a name gives are not always drawn.
Tests used:
granuphilin C2A domain [1] = target: T1, granuphilin C2A domain (Homo sapiens, UniProt Q96C24); assay: Intrinsic Trp fluorescence titration of IP6 or IP3 into free C2A domain; type: binding
T1 sequence (Q96C24 352-488): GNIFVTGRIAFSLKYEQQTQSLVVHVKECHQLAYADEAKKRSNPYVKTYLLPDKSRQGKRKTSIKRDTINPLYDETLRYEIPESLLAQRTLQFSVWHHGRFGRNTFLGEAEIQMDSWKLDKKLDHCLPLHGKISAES

granuphilin C2A domain [2] = target: T1, granuphilin C2A domain; assay: FRET competition binding assay: IP6 titrated into vesicle-bound C2A; conditions: 125 μM accessible lipid, 1 μM C2A
granuphilin C2B domain [3] = target: T2, granuphilin C2B domain (Homo sapiens, UniProt Q96C24); assay: FRET competition binding assay: IP6 titrated into vesicle-bound C2B
How it was run: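 Human C2B domain (Glu487–Leu671, E. coli-expressed, freed from GST by thrombin) at 1 μM, premixed with liposomes (125 μM total accessible lipid) in 140 mM KCl, […], 0.5 mM MgCl2, 25 mM HEPES pH 7.4 with 100 μM EDTA, 25 °C. IP6 titrated; acceptor emission at 520 nm (excitation 284 nm, 10-s average), dilution-corrected, lipid-only blank subtracted.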

granuphilin C2A domain [4] = target: T1, granuphilin C2A domain; assay: Qualitative reversal of protein-to-membrane FRET by IP6; type: binding; conditions: 8 mM IP6, all lipid compositions tested
How it was run: (§1)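 Emission spectra recorded at 25 °C (excitation 284 nm) of vesicles bearing dansyl-PE acceptor (125 μM total accessible lipid) in KCl/NaCl/MgCl2/HEPES pH 7.4 buffer with 100 μM EDTA or 1 mM CaCl2. […] Each addition followed by 40 s stirred equilibration. Dansyl emission near 510 nm read; spectra dilution-corrected.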

granuphilin C2B domain [5] = target: T2, granuphilin C2B domain; assay: as above; type: binding; conditions: 8 mM IP6, all lipid compositions tested
How it was run: as §1

granuphilin C2A domain [6] = target: T1, granuphilin C2A domain; assay: Membrane dissociation kinetics on rapid addition of high IP6; type: binding; conditions: 8 mM IP6 rapidly added; biexponential
[7] = Stopped-flow FRET association and dissociation kinetics; type: binding; conditions: 0.3 μM protein, 75 μM total accessible lipid
How it was run: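 Association run by stopped-flow at 25 °C in assay buffer with 100 μM EDTA: 0.3 μM domain rapidly mixed with liposomes (75 μM total accessible lipid, after mixing). Excitation 284 nm, dansyl emission through a 475-nm longpass filter, data within 1 ms dead time discarded. Single-exponential fit gives kobs; traces averaged over 9–12 mixing events, ≥3 replicates.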

[8] = Stopped-flow FRET association and dissociation kinetics; type: binding; conditions: 0.3 μM protein, 75 μM total accessible lipid; remark: listed apart in the source
How it was run: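 Stopped-flow measurements at 25 °C in assay buffer with 100 μM EDTA; excitation 284 nm, dansyl emission through a 475-nm longpass filter, first 1 ms discarded. For association, 0.3 μM domain was mixed with liposomes (75 μM total accessible lipid, after mixing), and a single-exponential fit gave kobs. For dissociation, pre-bound complexes were mixed with equal volume of 4-fold excess unlabeled vesicles, and an exponential decay fit gave koff. kon was derived from kobs and koff; ≥3 replicates.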

[9] = Qualitative protein-to-membrane FRET; type: binding; conditions: 1 μM domain, 125 μM total accessible lipid
How it was run: as §1

[10] = Qualitative protein-to-membrane FRET; type: binding; conditions: 1 μM domain, 125 μM total accessible lipid; remark: listed apart in the source
How it was run: as §1

[11] = Qualitative protein-to-membrane FRET; type: binding; conditions: 1 μM domain, 125 μM total accessible lipid; remark: listed apart in the source
How it was run: as §1

[12] = Qualitative protein-to-membrane FRET; type: binding; conditions: PS and PI replaced with PG; 1 μM domain
How it was run: as §1

Molecule	Ki (granuphilin C2A domain [1]) [µM]	fold less tight binding of IP3 than IP6 to C2A (granuphilin C2A domain [1])	IC50 (granuphilin C2A domain [2]; PC/PG/dPE vesicles) [µM]	IC50 (granuphilin C2A domain [2]; PC/PI/dPE vesicles) [µM]	IC50 (granuphilin C2A domain [2]; PC/PS/dPE vesicles) [µM]	IC50 (granuphilin C2A domain [2]; PM(+)PIP2 vesicles, 100 μM EDTA) [µM]	IC50 (granuphilin C2A domain [2]; PM(+)PIP3 vesicles) [µM]	IC50 (granuphilin C2A domain [2]; PM(−)PIPx vesicles) [µM]	IC50 (granuphilin C2B domain [3]) [µM]	Ki (granuphilin C2B domain [3]) [µM]	reversal of protein-to-membrane FRET (dansyl emission at 512 nm) (granuphilin C2A domain [4])	reversal of protein-to-membrane FRET (dansyl emission at 512 nm) (granuphilin C2B domain [5])	fold faster dissociation kinetics than by approach to equilibrium method (granuphilin C2A domain [6])	kobs for association [7] [s⁻¹]	kobs for association [8] [s⁻¹]	protein-to-membrane FRET (dPE emission) on protein addition [9]	protein-to-membrane FRET (dPE emission) on protein addition [10]	protein-to-membrane FRET (dPE emission) on protein addition [11]	protein-to-membrane FRET (dPE emission) on protein addition [12]
O=P(O)(O)O[C@@H]1[C@H](O)[C@H](O)[C@@H](OP(=O)(O)O)[C@H](OP(=O)(O)O)[C@H]1O [IP3, D-myo-inositol-1,4,5-triphosphate tripotassium salt]	80 ± 30	~ 40 fold	–	–	–	–	–	–	–	–	–	–	–	–	–	–	–	–	–
O=P(O)(O)O[C@H]1[C@H](OP(=O)(O)O)[C@@H](OP(=O)(O)O)[C@H](OP(=O)(O)O)[C@@H](OP(=O)(O)O)[C@H]1OP(=O)(O)O [IP6, D-myo-inositol 1,2,3,4,5,6,-hexakisphosphate dodecasodium salt]	1.8 ± 0.1	–	11 ± 1	5 ± 1	10 ± 1	1600 ± 200	1100 ± 100	37 ± 6	21 ± 3	1.9 ± 0.5	completely reversed	completely reversed	~ 100 fold	–	–	–	–	–	–
C2A: human granuphilin C2A domain (Gly352 – Ser488) with C-terminal His6 tag, expressed in E. coli (protein, UniProt Q96C24 352-488, looked up, fragment, C2A domain C-terminal His6 tag) GNIFVTGRIAFSLKYEQQTQSLVVHVKECHQLAYADEAKKRSNPYVKTYLLPDKSRQGKRKTSIKRDTINPLYDETLRYEIPESLLAQRTLQFSVWHHGRFGRNTFLGEAEIQMDSWKLDKKLDHCLPLHGKISAES	–	–	–	–	–	–	–	–	–	–	–	–	–	190 ± 30	150 ± 20	increase in dPE emission	increase in dPE emission	FRET was observed	Binding was restored
